Source: PMC3733255 (Clinical cancer research : an official journal of the …, 2012)

Experiments:
[1] = preclinical model; cited from earlier work
RCAS-PDGF glioblastoma = assay: Ex vivo NIRF imaging of sliced brains; assay type: in vivo, mouse; details: RCAS-PDGF model, brain slices 48 hours after probe injection, mean±SEM
How it was run: (§1)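 Test probe (1 nmol) injected via tail vein; controls were 1 nmol nonspecific RAD-peptide dye conjugate and a blocking mix (1 nmol probe plus 20 nmol unlabeled cRGD). Mice were killed at 48 h; whole brains were sliced coronally and imaged on Odyssey (800 nm channel, sensitivity 5, 21 μm resolution). Signal was background-subtracted and area-weighted, tumor vs corresponding normal brain; tumor confirmed by H&E.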

U-87 MG glioblastoma = assay: Ex vivo NIRF imaging of sliced brains; assay type: in vivo, mouse; details: U-87 MG model, brain slices 48 hours after probe injection, mean±SEM
How it was run: as §1

TS543 glioblastoma = assay: Ex vivo NIRF imaging of sliced brains; assay type: in vivo, mouse; details: TS543 model, brain slices 48 hours after probe injection, mean±SEM
How it was run: as §1

Compound | Toxicity [1] | T/N ratio ex vivo (area-normalized fluorescence-800, tumor vs normal brain) (RCAS-PDGF glioblastoma) | T/N ratio ex vivo (area-normalized fluorescence-800, tumor vs normal brain) (U-87 MG glioblastoma) | T/N ratio ex vivo (area-normalized fluorescence-800, tumor vs normal brain) (TS543 glioblastoma)
CC1(C)C(=CC=C2CCCC(C=CC3=[N+](CCCCCC(=O)[O-])c4ccc(S(=O)(=O)[O-])cc4C3(C)C)=C2Oc2ccc(S(=O)(=O)[O-])cc2)N(CCCCS(=O)(=O)[O-])c2ccc(S(=O)(=O)[O-])cc21.[Na+].[Na+].[Na+].[Na+] [IRDye 800CW] | good results |  |  | 
IRDye 800CW-conjugated cyclic Arg-Ala-Asp-D-Phe-Lys (head to tail) [IRDye 800CW-RAD, IRDye 800CW-conjugated cyclic Arg-Ala-Asp-D-Phe-Lys peptide] |  | 11.6±1.1 | 10.5±1.0 | 11.6±1.0
